High-throughput results deposited in PubChem by several laboratories.
An excerpt weighted towards active compounds, which were near 2.1% of everything screened.
APJ antagonist: APJ receptor antagonism; P35414; CHO-K1 APJ beta-arrestin complementation, luminescence; inhibition, % at 20 µM; 330,000 compounds, 0.32% hits;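 active means inhibition above about 40% at 20 µM, limit read from the data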;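 further: cells challenged with 10 nM apelin-13 agonist together with compound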
CXCR6 block: blocks human CXCR6 beta-arrestin recruitment | 360,000 compounds, 0.36% hits | inhibition, % at 20 µM | CHO-K1 PathHunter CXCR6 beta-arrestin, luminescence | AID 602244; in the data active means inhibition above about 34%, passing the limit was not always enough;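 further: antagonist mode with CXCL16 agonist at 10 nM final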
CCR6 antagonist: blocks CCL20-driven beta-arrestin recruitment at human CCR6; CHO-K1 CCR6 PathHunter beta-arrestin, luminescence, CCL20-stimulated; inhibition, % at 20 µM; 340,000 compounds, 0.49% hits; AID 493098;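 active means compounds whose inhibition of the agonist-driven luminescence signal at 20 µM reaches about 50%, limit read from the data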;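 further: cells stimulated with CCL20 at 14 nM final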
APJ ag: APJ receptor agonism; P35414; CHO-K1 APJ PathHunter beta-arrestin, luminescence; 0% DMSO wells, 100% apelin; activation, % at 20 µM; 330,000 compounds, 0.11% hits;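 active means activation more than six SD over the plate average, tested at 20 µM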
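Test system – PathHunter CHO-K1 APJ (AGTRL-1) beta-arrestin reporter cells · Input – 1000 cells/well · Compound – single test compound dose, 20 µM final, 1% DMSO · Times – compound stimulation 90 min at 25 °C, detection 60 min · Technique – beta-gal luminescence · Read-out basis – APJ–arrestin association signal · Control set – negative DMSO alone, positive Apelin-13 at 10 nM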
EBI2 block: EBI2 (human) antagonism | 360,000 compounds, 0.81% hits | inhibition, % at 5 µM | P32249 | EBI2 beta-arrestin recruitment, luminescence, 7a,25-OHC stimulated | AID 651636; in the data active means inhibition above about 38%;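 further: enzyme fragment complementation signal reports receptor beta-arrestin coupling in cells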
HTR2A ag: activates the mouse 5-HT2A serotonin receptor; P35363; CHO-K1 mHTR2A beta-arrestin complementation, luminescence; percent of 30 µM serotonin response; activation, % at 7.6 µM; 360,000 compounds, 0.66% hits; AID 624169;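 active means activation above a run cutoff, the mean activation of all tested compounds plus 3 SD, cut at about 14% in these data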
Target sequence (P35363 whole entry, looked up): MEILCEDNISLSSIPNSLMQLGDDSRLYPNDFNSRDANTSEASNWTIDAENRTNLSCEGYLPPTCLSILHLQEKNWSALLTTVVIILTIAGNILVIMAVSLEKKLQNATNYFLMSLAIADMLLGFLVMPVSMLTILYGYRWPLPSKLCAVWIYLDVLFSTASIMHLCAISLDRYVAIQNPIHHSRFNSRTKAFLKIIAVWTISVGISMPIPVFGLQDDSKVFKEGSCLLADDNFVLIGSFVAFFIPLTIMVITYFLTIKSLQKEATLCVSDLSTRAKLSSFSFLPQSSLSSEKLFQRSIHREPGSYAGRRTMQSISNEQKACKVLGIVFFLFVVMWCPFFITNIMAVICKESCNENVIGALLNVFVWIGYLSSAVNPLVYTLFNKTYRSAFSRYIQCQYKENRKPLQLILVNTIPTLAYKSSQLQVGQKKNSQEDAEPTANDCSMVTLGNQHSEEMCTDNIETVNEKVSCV
EBI2 antag conf: confirmation of human EBI2 receptor antagonists. shares compounds with EBI2 block. EBI2 beta-arrestin luminescence, 7a,25-OHC antagonism. inhibition, % at 5 µM. 2,400 compounds, 29% hits. AID 651997;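 active means inhibition of at least 50%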
EBI2 agonist: counter-screen for EBI2 antagonists: EBI2 agonist activity; shares compounds with EBI2 block; EBI2-expressing cells, agonist mode, luminescence, 60 min; 0% vehicle, 100% 7α,25-dihydroxycholesterol control; activation, % at 5 µM; 2,400 tested, under 10 active; AID 652000;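 active means activation of at least 50%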
bGal counter: inhibits E. coli beta-galactosidase, counter-screen for EBI2 antagonists; 2,400 compounds, 1% hits; shares compounds with EBI2 block; AID 652176; purified beta-galactosidase, luminescent Galacton Star, 15 min; inhibition, % at 5 µM;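 active means replicate-average signal at least 3 plate SD below neutral wells, shown as high inhibition, flagging enzyme-inhibiting false positives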;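 further: higher means stronger loss of beta-gal luminescence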
Large screens that a line does not name were inactive (follow-up assays come after a bar, where shown).

Fc1ccccc1N1CCN(Cc2cnc(Cl)s2)CC1	none
O=C(c1cc(-c2ccccc2)n[nH]1)N1CCN(S(=O)(=O)c2ccccc2)CC1	EBI2 block 59.4 | EBI2 antag conf inactive | EBI2 agonist inactive | bGal counter inactive
COc1ccc(-c2cc(C(=O)N3CCN(S(=O)(=O)c4ccccc4)CC3)[nH]n2)cc1	EBI2 block 48.3 | EBI2 antag conf inactive | EBI2 agonist inactive | bGal counter inactive
CN(c1ccc([N+](=O)[O-])cc1C(=O)Nc1ccccc1)C1CCCCC1	EBI2 block 40.5 | EBI2 antag conf inactive | EBI2 agonist inactive | bGal counter inactive
Oc1ccc(O)c(C=NNC(=S)NC2CC3CC2C2C=CCC32)c1 (configuration not stated)	EBI2 block 49 (no result: APJ antagonist, CCR6 antagonist, APJ ag) | EBI2 antag conf inactive | EBI2 agonist inactive | bGal counter inactive
CC(C)OCC(O)CN1CCC(Cc2ccccc2)CC1 (configuration not stated)	none
O=C(NCc1ccc(Cl)cc1)c1ccc(N2CCCC2=O)cc1	EBI2 block 54.9 | EBI2 antag conf inactive | EBI2 agonist inactive | bGal counter inactive
Cc1ccc(C)c(Oc2cc(NC(=O)CCCn3nc(C)c([N+](=O)[O-])c3C)cc([N+](=O)[O-])c2)c1	EBI2 block 44 | EBI2 antag conf inactive | EBI2 agonist inactive | bGal counter inactive
CC(=O)C1=C(C)Nc2ncnn2C1c1ccccc1F (configuration not stated)	none
O=C(Nc1cccnc1)/C(N=Nc1ccc(Cl)c(C(F)(F)F)c1)=C(\O)c1ccccc1	none
COc1ccc(C(=O)N/N=C/c2ccc(OC)c(CN3CCc4cc(OC)c(OC)cc4C3C)c2)cc1 (configuration not stated)	none
CCN1CCN(C(=O)/C=C/c2ccc(OC)cc2)CC1	EBI2 block 87.5 | EBI2 antag conf 73.5 | EBI2 agonist inactive | bGal counter inactive
Cc1ccc(NC(=S)Nc2ccc(C(C)C)cc2)cc1S(=O)(=O)N1CCCCCC1	EBI2 block 50 | EBI2 antag conf 51 | EBI2 agonist inactive | bGal counter inactive
COC(=O)c1ccc(-n2cc(-c3ccc(OC)cc3)[nH]c2=S)cc1	EBI2 block 74.0 (no result: APJ antagonist, APJ ag) | EBI2 antag conf 60.4 | EBI2 agonist inactive | bGal counter inactive
Cc1ccc(OCC(=O)N2CCN(C(=O)CCC3CCCC3)CC2)cc1	EBI2 block 81 | EBI2 antag conf 61 | EBI2 agonist inactive | bGal counter inactive
O=C(/C=C/c1cn(-c2ccccc2)nc1-c1cccnc1)N1CCCC1	none (no result: APJ antagonist, APJ ag)
O=C(COc1ccc2ccccc2c1)N1CCN(C(=O)c2ccc([N+](=O)[O-])cc2)CC1	EBI2 block 94 | EBI2 antag conf 76 | EBI2 agonist inactive | bGal counter inactive
COc1ccc(CN2CC[C@H]3C=CC[C@@H](C(=O)NCCc4ccccc4)[C@H]3C2=O)cc1OC	none
O=C(COc1ccc2ccccc2c1)Nc1ccc(S(=O)(=O)N2CCCCCC2)cc1	EBI2 block 56 | EBI2 antag conf inactive | EBI2 agonist inactive | bGal counter inactive
Cc1cccc(C)c1NC(=O)NC1(C(=O)NCC2CCCO2)CCCCC1 (configuration not stated)	none
COc1ccc(N2C(=O)c3ccccc3NC(=O)C2C(=O)NCCc2ccccc2F)cc1 (configuration not stated)	none (no result: APJ antagonist, CXCR6 block, CCR6 antagonist, APJ ag)
COc1ccccc1N1CCN(C(=O)c2cc3c(C)nc4ccccc4c3o2)CC1	EBI2 block 73.5 | EBI2 antag conf 53.2 | EBI2 agonist inactive | bGal counter inactive
O=C(COc1ccccc1)N1CCN(C(=O)c2ccc([N+](=O)[O-])cc2)CC1	EBI2 block 53 | EBI2 antag conf inactive | EBI2 agonist inactive | bGal counter inactive
CCOC(=O)C1(Cc2ccc(Cl)cc2)CCN(C(C)Cc2ccc(O)c(OC)c2)CC1 (configuration not stated)	EBI2 block 46.8 | EBI2 antag conf inactive | EBI2 agonist inactive | bGal counter inactive
COC(=O)c1cc2c(s1)-c1ccccc1OC2	none
N[C@@H](Cc1ccc(O)cc1)C(=O)Nc1ccc2ccccc2c1	none
Cc1cc(C)cc(C(=O)N2CCN(Cc3ccc4c(c3)OCO4)CC2)c1	none
Cc1ccc(OCC(=O)NNC(=O)CSc2ncnc3sc(C)c(C)c23)cc1	EBI2 block 66 | EBI2 antag conf inactive | EBI2 agonist inactive | bGal counter inactive
COc1ccc(C(=O)NNC(=O)CSc2nnc(-c3ccc(O)cc3)n2C)cc1	EBI2 block 69 | EBI2 antag conf inactive | EBI2 agonist inactive | bGal counter inactive
Cc1noc(C)c1S(=O)(=O)NCc1cccc(Cl)c1	none
COc1ccc(C(=O)NNC(=O)CSc2nnc(C(C)C)n2C)cc1	none
COC(=O)c1ccc(OCC(O)CN2CCN(C(=O)c3ccco3)CC2)cc1 (configuration not stated)	none
O=C1NC[C@H](c2ccccc2)OC(=O)[C@@H](Cc2ccc(F)cc2)CC/C=C/C[C@H]1CC(=O)N(CCO)Cc1ccccc1	none (no result: APJ antagonist, APJ ag)
O=c1[nH]c(CN2CCN(S(=O)(=O)/C=C/c3ccccc3)CC2)nc2ccccc12	EBI2 block 46 | EBI2 antag conf inactive | EBI2 agonist inactive | bGal counter inactive
CC(C)n1cc(C(=O)N2CCCC(N3CCN(c4cccc(Cl)c4)CC3)C2)cn1 (configuration not stated)	none
CC1CCCC(C)N1CCNC(=O)CCc1nnc2n(Cc3ccccc3)c(=O)c3ccccc3n12 (configuration not stated)	none
Cc1ccc(CNC(=O)C2=CCN(S(=O)(=O)c3ccc(C)cc3)CC2)cc1	EBI2 block 66 (no result: CCR6 antagonist) | EBI2 antag conf inactive | EBI2 agonist inactive | bGal counter inactive
CCOc1ccc(/C=C/C(=O)c2ccccc2)cc1	none
Cc1cccc(N2C(=O)/C(=C\c3ccc(OC(F)F)cc3)c3ccccc3C2=O)c1	EBI2 block 61 | EBI2 antag conf inactive | EBI2 agonist inactive | bGal counter inactive
CC(=O)NN1C(=O)/C(=C\c2ccc(O)cc2)SC1=S	none
COc1cc2c(cc1OC)C(CNC(=O)C=Cc1cc(OC)c(OC)c(OC)c1)C2 (configuration not stated)	EBI2 block 50 (no result: APJ antagonist, CCR6 antagonist, APJ ag) | EBI2 antag conf inactive | EBI2 agonist inactive | bGal counter inactive
O=C(COC(=O)/C=C/c1ccccc1[N+](=O)[O-])Nc1ccc2[nH]c(=O)[nH]c2c1	none
Cc1cccc(NS(=O)(=O)c2ccc3[nH]c(=O)cc(C(=O)OC(C)C(=O)Nc4ccc([N+](=O)[O-])cc4)c3c2)c1 (configuration not stated)	EBI2 block 47 | EBI2 antag conf inactive | EBI2 agonist inactive | bGal counter inactive
O=[N+]([O-])c1cccc(/C=N/n2c(COc3ccccc3)n[nH]c2=S)c1	none
Cc1cccc(NC(=O)CSc2nc3nc(C)cc(C)n3n2)c1	none
